High-throughput results (PubChem)
Most compounds without a hit are left out; they make up all but 12% or so of the library.
MT stabilizer: stabilizes microtubules in HeLa cells; % tubulin-high responders, % at 10 µM; 200,000 compounds, 0.83% hits; HeLa tubulin immunostaining HCS, 24 h; share of cells brighter than vehicle mean+2SD;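 active means plate Z-score above 3 for both tubulin-high and condensed-nucleus cell shares, with cell loss under 80%, at 10 µM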;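 further: anti alpha tubulin signal scored within the nucleus-defined area of each cell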
Dynein cargo inh: dynein cargo transport inhibition | 220,000 compounds, 0.47% hits | z-score, hits read low | 3617.4 mouse cells, GR-EGFP nuclear translocation imaging; test concentration mostly 20 µM; stimulated with dexamethasone, 1 µM; stronger effect = lower value;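 active means plate z-score of nuclear minus cytoplasmic receptor signal below a set negative limit, without overly bright fluorescence or cell loss, cut at about -3.5 in these data, passing the limit was not always enough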;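 further: z-score of nuclear minus cytoplasmic ring GR-EGFP intensity difference per well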
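Buffer or medium: tet-free, stripped-serum medium; reagent: dexamethasone at 1.0 µM final, 30 min; incubation: 48 h induction, 1 h compound, 30 min dex at 37 °C; measured by: formaldehyde fixation, Hoechst nuclear stain, 10x automated fluorescence imaging; read-out: nuclear-to-cytoplasmic GR-EGFP distribution per well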
CHOP inh: CHOP inhibition in unfolded protein response | CHO-K1 CHOP-promoter luciferase, tunicamycin-induced, 15-18 h | inhibition, % at 10 µM | 220,000 compounds, 3.8% hits | AID 2732;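 active means compounds that reduced the stress-induced luciferase reporter signal by more than about 70% of percent inhibition, limit read from the data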;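 further: 0% = tunicamycin plus vehicle and 100% = wells without tunicamycin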
L major viab: reduces viability of Leishmania major promastigotes; resazurin fluorescence viability; inhibition, % at 10 µM; 200,000 compounds, 9% hits; in the data active means inhibition above about 50%;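 further: promastigotes grown with compound for 44 hours at 28 °C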
Autophagy HCS: alters autophagy in cells; MEF GFP-LC3 puncta imaging; test concentration mostly 10 µM; calls only at 10 µM (by protocol); 190,000 compounds, 0.98% hits; AID 463193;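 active means percentage of spot-positive cells more than 3 SD above its plate mean, without a fluorescence outlier flag or 80% toxicity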;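 further: spot-positive cell cutoff set from DMSO-treated cells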
b-catenin transl: beta-catenin nuclear translocation modulation | HeLa beta-catenin nuclear translocation, immunofluorescence imaging | nuclear translocation activity, % at 5 µM | 190,000 compounds, 0.3% hits;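 active means nuclear translocation activity above 50% at 5 µM, with a well cell count of 50 or more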;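 further: per-cell ratio of nuclear to cytoplasmic median beta-catenin stain intensity; plate controls were DMSO negative control for no effect and GSK-3 inhibitor IX positive control for full effect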
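System: Human HeLa cells, endogenous beta-catenin | Compound dosing: 5 µM primary, 0.02–20 µM confirmation | Timing: 24 h compound exposure at 37°C, 5% CO2 | Measured by: Fluorescence imaging of beta-catenin antibody stain plus DAPI | Read-out basis: % activation of per-cell nuclear versus cytoplasmic median beta-catenin signal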
Numbers without * were called inactive; i = inactive; nt = not tested or not shown; + = active, no number.

SMILES	MT stabilizer	Dynein cargo inh	CHOP inh	L major viab	Autophagy HCS	b-catenin transl
COCCn1c(C)cc(C(=O)CSc2nc3ccccc3c(=O)n2Cc2ccco2)c1C	3	0.14	27	78*	i	nt
CCC(c1nnnn1CS(=O)(=O)c1ccc(C)cc1)N1CCN(c2nc3ccccc3s2)CC1 (centres undefined)	2	0.65	48	98*	i	-2
OCC1(CCOc2ccccc2)CCN(CCCn2cccn2)CC1	3	-0.34	6	81*	i	2
O=C(NCC1CCCO1)C(c1cccs1)N(Cc1ccccc1Cl)C(=O)c1ccc(-c2ccccc2)[nH]1 (centres undefined)	3	-0.53	35	100*	i	2
Cc1ccc(C(=O)Nc2cc3ccccc3oc2=O)cc1	33*	-0.47	104*	-6	i	84*
COc1ccc(/C(C)=N/Nc2nc3ccccc3n3cnnc23)cc1OC	nt	-1.3	-4	nt	nt	1
CCCCN(CC)Cc1ccc(CNC(=O)Nc2ccccc2)o1	2	-1	10	31	i	nt
O=c1[nH][nH]c(-c2ccccc2O)c1C(C[N+](=O)[O-])c1ccc(Cl)cc1Cl (centres undefined)	1	1.2	3	98*	i	2
Cc1c(Cl)cccc1NC(=S)/C(=C(\[O-])c1ccc(Cl)s1)[n+]1ccccc1	3	-0.18	4	64*	i	-2
COCCn1c(SCCCc2ccccc2)nc2c1c(=O)[nH]c(=O)n2C	6	-0.57	-5	-6	i	-6
O=C1CCSc2ccc(Cl)cc2N1Cc1cccc(Cl)c1	2	0.12	60	3	i	-6
Cc1cc(C)n(CC(=O)N/N=C/c2ccc([N+](=O)[O-])s2)n1	2	-1.1	-11	99*	i	-1
CC(C)(C)c1ccccc1OCCN1CCCC1	3	1.3	15	90*	i	-2
COc1ccccc1-c1cc(C(=O)NCc2cccs2)no1	2	-0.25	6	-6	i	-1
O=[N+]([O-])c1nn(-c2cccc(Cl)c2)n(O)c1=NCc1cccnc1	4	0.32	23	21	i	1
CCCNS(=O)(=O)c1ccc(OCC(=O)N2CCCC2)cc1	8	-0.34	43	-6	i	-1
CN(CCOC(=O)c1ccc2c(c1)OCCO2)Cc1ccccc1	3	0.87	-20	-1	i	0
CCc1ccc2c(c1)C(c1ccc([N+](=O)[O-])cc1)=NNC(c1ccc(F)cc1)=N2	2	1.5	86*	5	i	0
Nc1nnc(SCC(=O)OCC(=O)c2ccccc2Br)s1	2	-0.056	-9	-4	i	-2
O=C(CN(c1ccccc1)S(=O)(=O)c1ccccc1)N1CCN(Cc2ccc3c(c2)OCO3)CC1	2	2.3	0	72*	i	nt
FC(F)(F)c1cccc(N2CCN(C(=S)NC3CCCC3)CC2)c1	0	0.23	81*	-6	i	-3
C=CCN1CCc2cc(O)c(O)cc2C(c2ccccc2)C1 (centres undefined)	nt	nt	95*	nt	nt	nt
C=CCc1ccc(OCCCOc2ccc(C(=O)O)cc2)c(OC)c1	3	-0.42	5	5	i	-1
Cc1cc(C)cc(N(CC(=O)N/N=C/c2ccncc2)S(=O)(=O)c2ccccc2)c1	6	3.1	17	75*	i	-3
COC(=O)CCCCCNc1ccc(C(=O)OC)cc1N	6	-0.22	14	2	i	-2
SMILES	MT stabilizer	Dynein cargo inh	CHOP inh	L major viab	Autophagy HCS	b-catenin transl
Cc1cc(NC(=S)Nc2ccccc2)ccc1Br	3	0.21	-2	97*	i	1
CC(=O)N1N=C(c2ccccc2OC(=O)/C=C/c2ccccc2)CC1c1ccccc1 (centres undefined)	nt	0.14	-1	nt	nt	4
Cc1ccc(/C(N)=N/OC(=O)c2ccc3c(c2)OCO3)cc1	4	-0.49	17	51*	i	-1
COc1ccc(NC(=O)/C(C#N)=C\c2ccc(N3CCOCC3)o2)cc1	2	-1.1	3	-1	i	2
COc1ccc(-c2csc(N(CC3CCCO3)C(=O)c3ccco3)n2)cc1 (centres undefined)	2	-0.46	24	-2	i	0
COc1ccc(NS(=O)(=O)c2ccc(OC)c(NC(=O)CCC3CCCCC3)c2)cc1	3	-1.3	63	1	i	-2
CN(Cc1ccccc1)C(=O)C1CCN(Cc2ccc(F)cc2)CC1	2	0.15	3	89*	i	-10
CC[n+]1c(/C=C/N(C)c2ccccc2)oc2ccc(Cl)cc21	5	1.4	7	100*	i	2
CC(C)N(CCNC(=O)c1oc(=O)c2ccccc2c1-c1ccccc1)Cc1ccco1	2	0.19	29	7	i	-1
CCN1CCCC1CNCc1cccc(OC)c1OCc1ccc(F)cc1 (centres undefined)	4	1.9	-52	63*	i	-1
C/C(=N/Nc1ccc([N+](=O)[O-])cc1)c1ccc(C)cc1C	1	0.35	94*	5	i	1
O=C(CSc1nnc(-c2ccc(Br)cc2)o1)Nc1cccc2ccccc12	3	-0.92	70*	0	i	-2
Cc1nn(Cc2cccc(C(=O)NC34CC5CC(CC(C5)C3)C4)c2)c(C)c1Br	2	0.37	7	54*	i	1
CN1C(=O)N2CN(C3CCCCC3)CN3C(=O)N(C)C1C23 (centres undefined)	1	1.3	23	2	i	nt
CCOC(=O)c1ccc(NC(=S)N(CCCN2CCN(CC)CC2)Cc2ccco2)cc1	4	-0.37	16	20	+	-4
CCC(C)C(=O)Nc1ccc(OC)cc1[N+](=O)[O-] (centres undefined)	3	0.6	65	53*	i	nt
CCCC(=O)Nc1ccc(C(=O)NNC(=O)c2ccco2)cc1	3	0.29	-10	-6	i	-1
O=C(CN1CCCC1)Nc1ccc([N+](=O)[O-])cc1Cl	2	-0.11	-1	-3	i	-2
CN(c1ccccc1)S(=O)(=O)c1cccc(NC(=O)CSc2nncs2)c1	4	0.2	52	72*	i	-3
O=C(NCc1ccc2c(c1)OCO2)Nc1cccc2ccccc12	nt	-0.86	86*	nt	nt	0
COc1ccc(C(O)c2nccc3cc(OC)c(OC)cc23)cc1OC (centres undefined)	2	-0.63	11	2	i	1
O=C1CC(/C=C/c2cccnc2)=Nc2ccccc2N1	2	-1.6	10	65*	i	-1
COc1ccc(CC(=O)Nc2cccc(-c3nnc(-c4ccco4)o3)c2)cc1	5	-0.8	59	61*	i	nt
